Measured values as given in ChEMBL document CHEMBL1126093, “Structural features of substituted purine derivatives compatible with depletion of human O6-alkylguanine-DNA alkyltransferase” (J Med Chem, 1992).
The source made the active and inactive calls. No cut-off for these calls is given here.

How the values were obtained:
[1] = biological target: T1, Methylated-DNA--protein-cysteine methyltransferase (Homo sapiens) (UniProt P16455); test: In vitro inhibition of human alkyl transferase in HT-29 cell-free extracts.
T1 sequence (whole entry): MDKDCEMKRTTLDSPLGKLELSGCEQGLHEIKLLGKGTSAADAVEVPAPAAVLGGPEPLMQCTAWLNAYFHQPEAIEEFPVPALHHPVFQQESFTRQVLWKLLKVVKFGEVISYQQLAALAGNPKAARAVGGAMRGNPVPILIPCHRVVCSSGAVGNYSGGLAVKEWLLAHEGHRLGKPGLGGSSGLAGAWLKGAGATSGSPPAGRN
Procedure, shortened: (§1)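 HT29 crude cell extract incubated 30 min with derivative (0–400 μM, from 100 mM DMSO stocks) in 50 mM Tris-HCl pH 7.5, 0.1 mM EDTA, 5 mM DTT. Remaining AGT activity measured as loss of O⁶-[³H]methylguanine from [³H]methylnitrosourea-methylated calf thymus DNA. Dose for 50% inactivation read from %-activity-remaining vs dose plots; at least duplicates averaged.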

[2] = biological target: T1, Methylated-DNA--protein-cysteine methyltransferase (Homo sapiens); test: Inhibitory activity against alkyl transferase in HT-29 cells; format: cell-based
Procedure, shortened: (§2)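 HT29 cells plated at 5 × 10⁶ per T75 flask and grown 3 days. Medium then replaced with medium holding increasing derivative concentrations (range 0.05–400 μM where soluble) for 4 h. Cells rinsed with PBS, harvested, frozen at -80 °C, then extracted. AGT activity assayed by O⁶-[³H]methylguanine loss from [³H]methylated DNA. 50% inactivation dose taken from plots; at least duplicates.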

[3] = biological target: T1, Methylated-DNA--protein-cysteine methyltransferase (Homo sapiens); test: Inhibitory activity against alkyl transferase in HT-29 cell-free extracts; inactive; procedure, shortened: as §1
[4] = biological target: T1, Methylated-DNA--protein-cysteine methyltransferase (Homo sapiens); test: The compound was tested for its inhibitory activity against alkyl transferase in HT-29 cells; inactive; format: cell-based; procedure, shortened: as §2

Compound	ED50 [1]	ED50 [2]	ED50 [3]	ED50 [4]
Cc1ccc(COc2nc(N)nc3nc[nH]c23)cc1	0.2 µM	0.08 µM		
Nc1nc(OCc2ccc(Cl)cc2)c2[nH]cnc2n1	0.2 µM	0.08 µM		
Nc1nc(SCc2ccc([N+](=O)[O-])cc2)c2ncn([C@@H]3O[C@H](CO)[C@@H](O)[C@H]3O)c2n1			inactive	
Cc1ccc(CSc2[nH]c(N)nc3ncnc2-3)cc1			inactive	
Nc1nc(OCc2ccc(Cl)cc2)c2ncn(C3O[C@H](CO)[C@@H](O)[C@H]3O)c2n1 (some centres undefined)	10 µM	5 µM		
COc1nc(N)nc2nc[nH]c12	350 µM	120 µM		
Nc1nc(OCc2ccc(F)cc2)c2[nH]cnc2n1	0.2 µM	0.05 µM		
Nc1nc(SCc2ccccc2)c2[nH]cnc2n1			inactive	
c1ccc(COc2[nH]cnc3ncnc2-3)cc1	85 µM	36 µM		
Cc1ccc(COc2nc(N)nc3c2ncn3C2O[C@H](CO)[C@@H](O)[C@H]2O)cc1 (some centres undefined)	9 µM	3 µM		
C=CCOc1nc(N)nc2nc[nH]c12	20 µM	4 µM		

Further lines, results first:

ED50 [1]	ED50 [2]	ED50 [3]	ED50 [4]	Compound
2 µM	0.5 µM			Nc1nc(OCc2ccccc2)c2ncn([C@H]3C[C@H](O)[C@@H](CO)O3)c2n1
		inactive		CCOC(=O)Cn1cnc2nc(N)nc(OCc3ccccc3)c21
47 µM	7.5 µM			NC(=O)Cn1cnc2c(OCc3ccccc3)nc(N)nc21
		inactive		N#CCn1cnc2nc(N)nc(OCc3ccccc3)c21
11 µM	2 µM			Nc1nc(OCc2ccccc2)c2ncn(C3O[C@H](CO)[C@@H](O)[C@H]3O)c2n1 (some centres undefined)
			inactive	Nc1nc(OCc2ccccc2)c2c(ncn2CC(=O)O)n1
30 µM	3 µM			CCOC(=O)Cn1cnc2c(OCc3ccccc3)nc(N)nc21
		inactive		Nc1nc(O)c2c(ncn2Cc2ccccc2)n1
		inactive		CCC(O)Cn1cnc2nc(N)nc(OCc3ccccc3)c21 (centres undefined)
		inactive		NC(=O)Cn1cnc2nc(N)nc(OCc3ccccc3)c21
13 µM	0.8 µM			N#CCn1cnc2c(OCc3ccccc3)nc(N)nc21
13 µM	2 µM			CCC(O)Cn1cnc2c(OCc3ccccc3)nc(N)nc21 (centres undefined)
157 µM			inactive	Nc1nc(OCc2ccccc2)c2ncn(CC(=O)O)c2n1
